18 compounds from ChEMBL document CHEMBL4428136, “Cell Active Hydroxylactam Inhibitors of Human Lactate Dehydrogenase with Oral Bioavailability in Mice” (ACS Med Chem Lett, 2016) can be followed below.

SMILES strings stand for the structures.

Series [1] is described as follows: Protein binding in CD-1 mouse plasma. The series is classed as ADME, cell-free. Particulars: read-out: PPB (converted).
Series [2] in a line: Cmax in CD-1 mouse at 100 mg/kg, po administered as suspension by LC-MS/MS analysis. The series is classed as ADME, organism-based. Set-up: dose 100 mg/kg, route oral. The conditions noted are these: in vivo.
Series [3] can be described thus: AUC in CD-1 mouse at 100 mg/kg, po administered as suspension by LC-MS/MS analysis. Particulars: in vivo. The class given is ADME, organism-based.
Series [4] in a line: Plasma clearance in CD-1 mouse at 1 mg/kg, iv administered as bolus by LC-MS/MS analysis. The class given is ADME, organism-based.
Series [5] in a line: Half life in CD-1 mouse at 1 mg/kg, iv administered as bolus by LC-MS/MS analysis. The class given is ADME, organism-based. Particulars: in vivo.
Series [6] can be described thus: Cmax in CD-1 mouse at 1 mg/kg, iv administered as bolus by LC-MS/MS analysis. The series is classed as ADME, organism-based. Also noted: dose 1 mg/kg, route intravenous. The conditions noted are these: in vivo.
A short description of series [7]: Apparent permeability across apical to basolateral side in MDCK cells. The conditions noted are these: dog. The series is classed as ADME, cell-based, Canis lupus familiaris.
Series [8] can be described thus: AUC in CD-1 mouse at 5 mg/kg, po administered as suspension by LC-MS/MS analysis. The class given is ADME, organism-based. The conditions noted are these: in vivo.
Series [9] in a line: AUC in CD-1 mouse at 50 mg/kg, po administered as suspension by LC-MS/MS analysis. The class given is ADME, organism-based. The conditions noted are these: in vivo.
Series [10] in a line: Lipophilicity, log D of the compound at pH 7.4 by high throughput method. The conditions noted are these: buffer. The class given is physicochemical.
Series [11] in a line: Cmax in CD-1 mouse at 200 mg/kg, po administered as suspension by LC-MS/MS analysis. Particulars: in vivo. The series is classed as ADME, organism-based. Set-up: dose 200 mg/kg, route oral.
Series [12] can be described thus: AUC in CD-1 mouse at 200 mg/kg, po administered as suspension by LC-MS/MS analysis. The series is classed as ADME, organism-based. The conditions noted are these: in vivo.
Series [13] can be described thus: Cmax in CD-1 mouse at 50 mg/kg, po administered as suspension by LC-MS/MS analysis. The class given is ADME, organism-based. Set-up: dose 50 mg/kg, route oral. Particulars: in vivo.
A short description of series [14]: Volume of distribution at steady state in CD-1 mouse at 1 mg/kg, iv administered as bolus by LC-MS/MS analysis. The series is classed as ADME, organism-based. The conditions noted are these: in vivo, read-out: Vdss.
The nature of series [15]: AUC in CD-1 mouse at 1 mg/kg, iv administered as bolus by LC-MS/MS analysis. The series is classed as ADME, organism-based. The conditions noted are these: in vivo.
Series [16] is described as follows: Oral bioavailability in CD-1 mouse at 5 mg/kg. The series is classed as ADME, organism-based. Particulars: in vivo. Summed up:
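Bioavailability was derived from paired intravenous and oral administration in mice, with the oral dose at 5 mg/kg.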

The nature of series [17]: Cmax in CD-1 mouse at 5 mg/kg, po administered as suspension by LC-MS/MS analysis. The class given is ADME, organism-based. Also noted: dose 5 mg/kg, route oral. Particulars: in vivo.
The target of series [18] is L-lactate dehydrogenase B chain (Homo sapiens, UniProt P07195). Description: Inhibition of human recombinant carboxy-terminal His-tagged LDHB by UV endpoint assay.
L-lactate dehydrogenase B chain, sequence (P07195 whole entry): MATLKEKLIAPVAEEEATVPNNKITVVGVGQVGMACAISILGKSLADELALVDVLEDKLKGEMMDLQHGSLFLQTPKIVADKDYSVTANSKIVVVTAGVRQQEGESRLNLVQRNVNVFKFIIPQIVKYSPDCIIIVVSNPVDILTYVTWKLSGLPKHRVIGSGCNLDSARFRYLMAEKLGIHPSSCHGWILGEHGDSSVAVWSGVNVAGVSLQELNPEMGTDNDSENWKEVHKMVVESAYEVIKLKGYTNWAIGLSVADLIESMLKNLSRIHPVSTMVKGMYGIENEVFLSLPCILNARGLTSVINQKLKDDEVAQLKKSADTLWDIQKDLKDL

As for `O=C1N[C@](c2ccc(N3CCOCC3)cc2)(c2ccsc2)CC(O)=C1Sc1ccccc1Cl`, the fraction unbound in series [1] was 0.009. Also, the peak concentration (Cmax) worked out at 224 µM in series [2]; 2.5 µM in series [6]; 440 µM in series [11]; 60.7 µM in [13]; 1.7 µM in [17]. The AUC in series [3] was determined as 250 µM·h; in series [8] it was 5.1 µM·h; in series [9], 125 µM·h; in [12], 403 µM·h; in [15], 1.5 µM·h. Moreover, in series [4], the clearance was determined as 21.1 mL/min/kg. Also, the half-life in [5] is 1 h. For the same compound, in series [7], the Papp A→B worked out at 3.4 ×10⁻⁶ cm/s. The same compound gave a logD in series [10] of 0.6. In addition, the Vd in [14] turned out to be 1.4 L/kg. In [16], this compound registered a bioavailability of 70%.
For the compound `COc1ccc(C2(c3ccsc3)CC(O)=C(Sc3ccccc3Cl)C(=O)N2)cc1` (stereo not given), the IC50 in [18] worked out at 210 nM.
For `O=C1NC(c2ccsc2)(c2ccccn2)CC(O)=C1Sc1ccccc1Cl` (stereo not given), the IC50 in [18] is greater than 10000 nM.
Still for that read-out and setting: for `O=C1NC(c2ccccc2)(c2cscn2)CC(O)=C1Sc1ccccc1Cl` (stereo not given) the value was 2300 nM.
As for `N#CC1CCN(c2ccc(C3(c4ccsc4)CC(O)=C(Sc4ccccc4Cl)C(=O)N3)cc2)CC1` (stereo not given), in series [10], the logD turned out to be 0.8.
As for `O=C1NC(c2ccsc2)(c2ccccc2F)CC(O)=C1Sc1ccccc1Cl` (stereo not given), the half-maximal inhibitory concentration (IC50) in [18] is 1800 nM.
Same read-out and setting: for `N#Cc1ccc(C2(c3ccsc3)CC(O)=C(Sc3ccccc3Cl)C(=O)N2)cc1` (stereo not given) the value was 1100 nM.
As for `O=C1NC(c2ccccc2)(c2ccsc2)CC(O)=C1Sc1ccccc1Cl` (stereo not given), the Papp A→B in series [7] stood at 7.4 ×10⁻⁶ cm/s. The compound also displayed a log distribution coefficient (logD) in [10] of 0.8.
For the compound `CC1CN(c2ccc(C3(c4ccsc4)CC(O)=C(Sc4ccccc4Cl)C(=O)N3)cc2)CC(C)O1` (stereo not given), in [1], the fraction unbound is less than 0.001. Also, the Papp A→B in [7] was 6 ×10⁻⁶ cm/s. Besides, the logD in [10] is 1.3.
For `O=C1NC(c2ccc(N3CCOCC3=O)cc2)(c2ccsc2)CC(O)=C1Sc1ccccc1Cl` (stereo not given), the logD in [10] was found to be 0.4.
Same read-out and setting: for `CC1(C)CN(c2ccc(C3(c4ccsc4)CC(O)=C(Sc4ccccc4Cl)C(=O)N3)cc2)CCO1` (stereo not given) the value was 1.3.
For `O=C1NC(c2ccc(N3CCC4(CC3)COC4)cc2)(c2ccsc2)CC(O)=C1Sc1ccccc1Cl` (stereo not given), in [10], the logD was 0.7.
As to `O=C1NC(c2ccccc2)(c2ccccc2)CC(O)=C1Sc1ccccc1Cl`, in series [1], the fraction unbound is 0.007. In series [7], the apparent permeability from apical to basolateral (Papp A→B) was 9.4 ×10⁻⁶ cm/s. In [18], the IC50 was 2200 nM. The logD in series [10] was 1.4.
`COC1CCN(c2ccc(C3(c4ccsc4)CC(O)=C(Sc4ccccc4Cl)C(=O)N3)cc2)CC1` (racemic) registered a logD in series [10] of 1.2.
Turning to `O=C1NC(c2ccc(N3CCCCC3)cc2)(c2ccsc2)CC(O)=C1Sc1ccccc1Cl` (racemic), the fraction unbound in series [1] is less than 0.001. Further, the Papp A→B in [7] came to 1.7 ×10⁻⁶ cm/s. In series [10], this compound showed a logD of 2.1.
For the compound `O=C1NC(c2ccsc2)(c2cccc(NC3CCOCC3)c2)CC(O)=C1Sc1ccccc1Cl` (racemic), the Papp A→B in [7] came out at 0.5 ×10⁻⁶ cm/s. This compound returned a pH-dependent lipophilicity (logD) in series [10] of -0.3.
As to `O=C1NC(c2ccsc2)(c2cccc(Nc3ccc(F)cc3)c2)CC(O)=C1Sc1ccccc1Cl` (racemic), the fraction unbound in series [1] is less than 0.001. Also, in series [7], the apical-to-basolateral permeability (Papp A→B) is 1 ×10⁻⁶ cm/s. This compound returned a logD in [10] of 2.4.
`O=C1NC(c2ccc(C3CCCCC3)cc2)(c2ccsc2)CC(O)=C1Sc1ccccc1Cl` (racemic) registered a pH-dependent lipophilicity (logD) in series [10] of 3.5.
